{
  "source": "ChEMBL document CHEMBL4152290",
  "about": "“1H-Benzo[d]imidazoles and 3,4-dihydroquinazolin-4-ones: Design, synthesis and antitubercular activity” (Eur J Med Chem, 2018)",
  "data": [
    {"test_system": "Mycobacterium tuberculosis", "assay": "Antitubercular activity against Mycobacterium tuberculosis H37Rv ATCC 27294 after 7 days by resazurin dye based assay", "format": "functional", "details": "H37Rv ATCC 27294, 168 h", "in_short": "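Resazurin microtiter MIC in 7H9 with 10% ADC. Two-fold dilutions from 1 mg/mL DMSO stocks span 25.0–0.05, 10.0–0.02 or 0.02–0.0004 µg/mL, with 2.5% DMSO final. Inoculum is bead-declumped culture grown in 7H9/10% OADC/0.05% Tween 80, diluted to OD600 0.006. Plates run 7 days at 37 °C, then 0.01% resazurin for 48 h. MIC is the lowest concentration preventing the blue-to-pink change. Three independent tests.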", "units": {"MIC": "µM"}, "values": [
      {"smiles": "O=C(CSc1nc2ccccc2[nH]1)Nc1ccc2c(c1)CCC2", "MIC": "> 29.6"},
      {"smiles": "O=C(CSc1nc2ccccc2[nH]1)NCc1ccccc1", "MIC": "> 33.6"},
      {"smiles": "O=C(CSc1nc(O)c2ccccc2n1)N1CCCCC1", "MIC": "> 33"},
      {"smiles": "O=C(CSc1nc(O)c2ccccc2n1)Nc1ccc(Br)cc1", "MIC": "> 25.6"},
      {"smiles": "CC1CCCCC1NC(=O)CSc1nc2ccccc2[nH]1", "note": "(stereo not drawn)", "MIC": "> 33"},
      {"smiles": "O=C(CSc1nc(O)c2ccccc2n1)Nc1ccc([N+](=O)[O-])cc1", "MIC": "> 28.1"},
      {"smiles": "O=C(CSc1nc2ccccc2c(=O)[nH]1)NC1CCCC1", "MIC": 2.07},
      {"smiles": "CN(C(=O)CSc1nc2ccccc2c(=O)[nH]1)C1CCCCC1", "MIC": "> 75.4"},
      {"smiles": "CCCCCc1ccc(NC(=O)CSc2nc3ccccc3c(=O)[nH]2)cc1", "MIC": 26.2},
      {"smiles": "C[C@H]1CC[C@H](NC(=O)CSc2nc3ccccc3[nH]2)CC1", "MIC": 16.5},
      {"smiles": "C[C@@H](NC(=O)CSc1nc2ccccc2c(=O)[nH]1)C1CCCCC1", "MIC": "> 28.9"},
      {"smiles": "Cc1ccc(NC(=O)CSc2nc3ccccc3c(=O)[nH]2)cc1", "MIC": "> 30.7"},
      {"smiles": "CCCCCc1ccc(NC(=O)CSc2nc3ccccc3[nH]2)cc1", "MIC": "> 70.7"},
      {"smiles": "CC1CCCC(NC(=O)CSc2nc3ccccc3[nH]2)C1", "note": "(stereo not drawn)", "MIC": "> 33"},
      {"smiles": "O=C(CSc1nc2ccccc2[nH]1)NCC1CCCCC1", "MIC": 82.4},
      {"smiles": "O=C(CSc1nc2ccccc2c(=O)[nH]1)NCc1ccccc1", "MIC": 4.8},
      {"smiles": "CCCc1ccc(NC(=O)CSc2nc3ccccc3c(=O)[nH]2)cc1", "MIC": "> 28.3"},
      {"smiles": "O=C(CSc1nc2ccccc2c(=O)[nH]1)N[C@@H]1CCc2ccccc2C1", "MIC": 17.1},
      {"smiles": "C[C@H](NC(=O)CSc1nc2ccccc2[nH]1)C1CCCCC1", "MIC": "> 31.5"},
      {"smiles": "O=C(CSc1nc2ccccc2c(=O)[nH]1)Nc1ccc2ccccc2c1", "MIC": "> 27.7"},
      {"smiles": "C[C@H](NC(=O)CSc1nc2ccccc2c(=O)[nH]1)C1CCCCC1", "MIC": "> 28.9"},
      {"smiles": "O=C(CSc1nc2ccccc2c(=O)[nH]1)Nc1ccc(I)cc1", "MIC": "> 22.9"},
      {"smiles": "O=C(CSc1nc2ccccc2c(=O)[nH]1)Nc1ccc(F)cc1", "MIC": "> 30.4"},
      {"smiles": "O=C(CSc1nc2ccccc2[nH]1)Nc1ccc2ccccc2c1", "MIC": "> 75"},
      {"smiles": "COc1ccccc1NC(=O)CSc1nc2ccccc2[nH]1", "MIC": "> 31.9"},
      {"smiles": "COc1ccc(NC(=O)CSc2nc3ccccc3c(=O)[nH]2)cc1", "MIC": "> 29.3"},
      {"smiles": "CCCCCCCc1ccc(NC(=O)CSc2nc3ccccc3[nH]2)cc1", "MIC": "> 65.5"},
      {"smiles": "O=C(CSc1nc2ccccc2[nH]1)NC1CCCCC1", "MIC": "> 31.3"},
      {"smiles": "CC1CCC(NC(=O)CSc2nc3ccccc3[nH]2)CC1", "note": "(stereo not drawn)", "MIC": 41.2},
      {"smiles": "O=C(CSc1nc2ccccc2c(=O)[nH]1)N[C@H]1CCc2ccccc2C1", "MIC": "> 27.4"},
      {"smiles": "O=C(CSc1nc2ccccc2c(=O)[nH]1)Nc1ccccc1", "MIC": "> 32.1"},
      {"smiles": "O=C(CSc1nc2ccccc2c(=O)[nH]1)Nc1ccc(Cl)cc1", "MIC": 28.9},
      {"smiles": "NNC(=O)c1ccncc1", "note": "[ISONIAZID]", "MIC": 2.9}
    ]}
  ]
}
